Here are results for 37 compounds from ChEMBL document CHEMBL3853295, “Design and synthesis of novel pyrazolo[1,5-a]pyrimidine derivatives bearing nitrogen mustard moiety and evaluation of their antitumor activity in vitro and in vivo” (Eur J Med Chem, 2016).

Holding throughout (format): functional, cell-based
Experiment [1] can be described thus: Cytotoxicity against human MCF7 cells after 72 hrs by MTT assay. The conditions noted are these: MCF7, 72 h. Put shortly: (§1)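 Cells cultured in DMEM or RPMI 1640 with 10% FBS. Seeded at about 2 × 10^3 per well and grown 24 h at 37 °C, 5% CO2. Compounds added at final 0.1–1000 uM for 72 h, 5 wells per concentration. MTT added for 4 h at 37 °C, then lysis overnight. Absorbance read at 570 nm against a 650 nm reference; IC50 calculated.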
For orientation: Tetrazolium dyes change colour on reduction, which living cells bring about.

Experiment [2] in a line: Cytotoxicity against human DU145 cells after 72 hrs by MTT assay. The conditions noted are these: DU-145, 72 h. Put shortly: as §1
The nature of experiment [3]: Cytotoxicity against human SH-SY5Y cells after 72 hrs by MTT assay. In a few lines:
as §1

Experiment [4] is described as follows: Cytotoxicity against human HepG2 cells after 72 hrs by MTT assay. The conditions noted are these: HepG2, 72 h. Put shortly:
as §1

Experiment [5] can be described thus: Cytotoxicity against human A549 cells after 72 hrs by MTT assay. The settings on record: A549, 72 h. In a few lines: as §1

SMILES strings stand for the structures. Where only a bound is given, the exact number is not on record here.

The IC50 is the concentration at which inhibition is half-maximal. On to `CN(C)C1CCN(Cc2cc(Nc3cccc(N(CCCl)CCCl)c3)n3ncc(C#N)c3n2)CC1`, for which the IC50 in experiment [1] worked out at 25.2 µM; in experiment [2], 27 µM; in experiment [3], 15.3 µM; in experiment [4] it was 9.22 µM; in experiment [5] it was 12.7 µM.
The corresponding values for `N#Cc1cnn2c(Nc3cccc(N(CCCl)CCCl)c3)cc(CN3CCCC3)nc12` are 37.5 µM, 35.4 µM, 15.7 µM, 14.4 µM and 17.5 µM.
As to `N#Cc1cnn2c(Nc3ccc(F)c(Cl)c3)cc(CN(CCCl)CCCl)nc12`, the half-inhibitory concentration (IC50) is 76.8 µM in experiment [1]; 27.4 µM in experiment [2]; > 100 µM in experiment [3]; 89.4 µM in experiment [4]; > 100 µM in experiment [5].
Take `Cc1cc(C)cc(Nc2cc(CN(CCCl)CCCl)nc3c(C#N)cnn23)c1`: the IC50 in experiment [1] was > 100 µM; in experiment [2], > 100 µM; in experiment [3], > 100 µM; in experiment [4], 59.4 µM; in experiment [5] it was 97.4 µM.
For the compound `N#Cc1cnn2c(Nc3cccc(N(CCCl)CCCl)c3)cc(CN3CCOCC3)nc12`, the IC50 is > 100 µM in experiment [1]; > 100 µM in experiment [2]; 61 µM in experiment [3]; 33.4 µM in experiment [4]; > 100 µM in experiment [5].
With `N#Cc1cnn2c(Nc3cccc(F)c3)cc(CN(CCCl)CCCl)nc12`, the IC50 in experiment [1] was > 100 µM; in experiment [2] it was > 100 µM; in experiment [3], > 100 µM; in experiment [4], 67.2 µM; in experiment [5], > 100 µM.
On to `N#Cc1cnn2c(Nc3ccccc3Cl)cc(CN(CCCl)CCCl)nc12`, for which the IC50 in experiment [1], in experiment [2], in experiment [3], in experiment [4] and in experiment [5] was > 100 µM in each case.
For the compound `N#Cc1cnn2c(Nc3ccccc3Br)cc(CN(CCCl)CCCl)nc12`, the IC50 in experiment [1], in experiment [2], in experiment [3], in experiment [4] and in experiment [5] was > 100 µM each time.
Turning to `N#Cc1cnn2c(Nc3cccc(N(CCCl)CCCl)c3)cc(CN3CCC(O)CC3)nc12`, the IC50 is 70.4 µM in experiment [1]; > 100 µM in experiment [2]; 36.7 µM in experiment [3]; 29.7 µM in experiment [4]; 35.8 µM in experiment [5].
As for `N#Cc1cnn2c(Nc3ccc(N(CCCl)CCCl)cc3)cc(CN3CCC(CO)CC3)nc12`, the IC50 in experiment [1] is 16.2 µM; in experiment [2] it was 26.8 µM; in experiment [3] it was 11.5 µM; in experiment [4], 8.54 µM; in experiment [5] it was 12.8 µM.
The corresponding values for `Cc1ccccc1Nc1cc(CN(CCCl)CCCl)nc2c(C#N)cnn12` are 99.2 µM, > 100 µM, > 100 µM, > 100 µM and > 100 µM.
The corresponding values for `N#Cc1cnn2c(Nc3ccc(C(F)(F)F)cc3)cc(CN(CCCl)CCCl)nc12` are 33 µM, 95.1 µM, > 100 µM, 55.5 µM and > 100 µM.
The corresponding values for `N#Cc1cnn2c(Nc3ccc(N(CCCl)CCCl)cc3)cc(CN3CCOCC3)nc12` are 11.3 µM, 10.7 µM, 6.71 µM, 5.51 µM and 13.6 µM.
`N#Cc1cnn2c(Nc3ccc(Cl)cc3)cc(CN(CCCl)CCCl)nc12`: the half-maximal inhibitory concentration (IC50) was determined as 33 µM in experiment [1]; 42.9 µM in experiment [2]; 50.6 µM in experiment [3]; 39.3 µM in experiment [4]; 79.5 µM in experiment [5].
The corresponding values for `CCOC(=O)c1ccc(Nc2cc(CN(CCCl)CCCl)nc3c(C#N)cnn23)cc1` are 26.4 µM, 37.3 µM, 64.4 µM, 52.1 µM and 85.4 µM.
Regarding `C#Cc1cccc(Nc2cc(CN(CCCl)CCCl)nc3c(C#N)cnn23)c1`, the IC50 in experiment [1] is 34 µM; in experiment [2] it was 83.1 µM; in experiment [3], > 100 µM; in experiment [4], 44.2 µM; in experiment [5], > 100 µM.
Regarding `COc1cc(Nc2cc(CN(CCCl)CCCl)nc3c(C#N)cnn23)cc(OC)c1`, the IC50 in experiment [1], in experiment [2], in experiment [3], in experiment [4] and in experiment [5] was > 100 µM each time.
`Cc1cc(Nc2cc(CN(CCCl)CCCl)nc3c(C#N)cnn23)ccc1F`: the IC50 is 38 µM in experiment [1]; 76.1 µM in experiment [2]; 77.9 µM in experiment [3]; 39 µM in experiment [4]; 75 µM in experiment [5].
The corresponding values for `CCOC(=O)C1CCN(Cc2cc(Nc3cccc(N(CCCl)CCCl)c3)n3ncc(C#N)c3n2)CC1` are > 100 µM, > 100 µM, > 100 µM, 88.1 µM and > 100 µM.
The corresponding values for `N#Cc1cnn2c(Nc3cccc(Br)c3)cc(CN(CCCl)CCCl)nc12` are 41 µM, > 100 µM, > 100 µM, 49.7 µM and > 100 µM.
The corresponding values for `CN(C)Cc1cc(Nc2cccc(N(CCCl)CCCl)c2)n2ncc(C#N)c2n1` are 54.6 µM, 59.3 µM, 40.8 µM, 33.6 µM and 39.8 µM.
Turning to `N#Cc1cnn2c(Nc3cc(F)cc(F)c3)cc(CN(CCCl)CCCl)nc12`, the IC50 in experiment [1] was 84.4 µM; in experiment [2] it was > 100 µM; in experiment [3], > 100 µM; in experiment [4] it was > 100 µM; in experiment [5], > 100 µM.
In the case of `CN1CCN(Cc2cc(Nc3cccc(N(CCCl)CCCl)c3)n3ncc(C#N)c3n2)CC1`, the IC50 in experiment [1] came out at 41.1 µM; in experiment [2] it was 50.5 µM; in experiment [3], 15.3 µM; in experiment [4], 17.6 µM; in experiment [5] it was 19.5 µM.
Take `Cc1cccc(Nc2cc(CN(CCCl)CCCl)nc3c(C#N)cnn23)c1`: the IC50 in experiment [1] was 25.8 µM; in experiment [2], 35 µM; in experiment [3], 79.9 µM; in experiment [4], 62.1 µM; in experiment [5], > 100 µM.
The corresponding values for `N#Cc1cnn2c(Nc3ccc(F)cc3)cc(CN(CCCl)CCCl)nc12` are 77.5 µM, 84.4 µM, > 100 µM, 64.2 µM and > 100 µM.
The corresponding values for `N#Cc1cnn2c(Nc3cccc(N(CCCl)CCCl)c3)cc(CN3CCC(c4ccccc4)CC3)nc12` are > 100 µM, > 100 µM, > 100 µM, > 100 µM and > 100 µM.
The corresponding values for `N[C@@H](Cc1ccc(N(CCCl)CCCl)cc1)C(=O)O` [MELPHALAN] are 40.6 µM, > 100 µM, > 100 µM, 18.3 µM and 43.8 µM.
For `N#Cc1cnn2c(Nc3cccc(N(CCCl)CCCl)c3)cc(CN3CCC(CO)CC3)nc12`, the IC50 in experiment [1] is 41.1 µM; in experiment [2] it was 33.4 µM; in experiment [3], 30.7 µM; in experiment [4], 18.4 µM; in experiment [5] it was 27.9 µM.
The corresponding values for `CCN1CCN(Cc2cc(Nc3cccc(N(CCCl)CCCl)c3)n3ncc(C#N)c3n2)CC1` are 23.9 µM, 44.1 µM, 22.7 µM, 16.6 µM and 16.5 µM.
For `N#Cc1cnn2c(Nc3ccc(Br)cc3)cc(CN(CCCl)CCCl)nc12`, the IC50 in experiment [1] amounted to 28.3 µM; in experiment [2], 33.1 µM; in experiment [3] it was 49.1 µM; in experiment [4], 37.2 µM; in experiment [5], 61.4 µM.
The corresponding values for `CC1CCN(Cc2cc(Nc3cccc(N(CCCl)CCCl)c3)n3ncc(C#N)c3n2)CC1` are > 100 µM, 55.8 µM, 25.9 µM, 33.8 µM and 35.9 µM.
Consider `N#Cc1cnn2c(Nc3ccc(N(CCCl)CCCl)cc3)cc(CN3CCC(c4ccccc4)CC3)nc12`, for which the IC50 in experiment [1], in experiment [2], in experiment [3], in experiment [4] and in experiment [5] was > 100 µM each time.
Consider `N#Cc1cnn2c(Nc3cccc(Cl)c3)cc(CN(CCCl)CCCl)nc12`, for which the IC50 was 23 µM in experiment [1]; 43.5 µM in experiment [2]; > 100 µM in experiment [3]; 56.6 µM in experiment [4]; > 100 µM in experiment [5].
Turning to `CCOC(=O)C1CCN(Cc2cc(Nc3ccc(N(CCCl)CCCl)cc3)n3ncc(C#N)c3n2)CC1`, the IC50 in experiment [1] is > 100 µM; in experiment [2], > 100 µM; in experiment [3], 74.1 µM; in experiment [4] it was 74.2 µM; in experiment [5], > 100 µM.
As to `N#Cc1cnn2c(Nc3ccc(F)c(C(F)(F)F)c3)cc(CN(CCCl)CCCl)nc12`, the IC50 in experiment [1] is 75.1 µM; in experiment [2], > 100 µM; in experiment [3], > 100 µM; in experiment [4], > 100 µM; in experiment [5], > 100 µM.
Take `N#Cc1cnn2c(Nc3cccc(N(CCCl)CCCl)c3)cc(CN3CCC(N4CCCCC4)CC3)nc12`: the IC50 stood at 25.1 µM in experiment [1]; 22.4 µM in experiment [2]; 9.36 µM in experiment [3]; 9.07 µM in experiment [4]; 13.2 µM in experiment [5].
Regarding `N#Cc1cnn2c(Nc3ccc(N(CCCl)CCCl)cc3)cc(CN3CCC(O)CC3)nc12`, the IC50 stood at 20.4 µM in experiment [1]; 20.9 µM in experiment [2]; 13.7 µM in experiment [3]; 9.11 µM in experiment [4]; 20.6 µM in experiment [5].
